Compound activity: PubChem BioAssay, Broad Institute
dFosB activator – activators of mouse delta FosB homodimer; activation, % at 25 µM; P13346; hit rate 0.99% among 340,000; purified delta FosB, TAMRA-CDK5 oligo fluorescence polarization; percent of positive-control signal above neutral wells;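 active = mean activation above about 17%, with every replicate also reaching it, limit read from the data, passing the limit was not always enough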
Target sequence (P13346 whole entry, looked up): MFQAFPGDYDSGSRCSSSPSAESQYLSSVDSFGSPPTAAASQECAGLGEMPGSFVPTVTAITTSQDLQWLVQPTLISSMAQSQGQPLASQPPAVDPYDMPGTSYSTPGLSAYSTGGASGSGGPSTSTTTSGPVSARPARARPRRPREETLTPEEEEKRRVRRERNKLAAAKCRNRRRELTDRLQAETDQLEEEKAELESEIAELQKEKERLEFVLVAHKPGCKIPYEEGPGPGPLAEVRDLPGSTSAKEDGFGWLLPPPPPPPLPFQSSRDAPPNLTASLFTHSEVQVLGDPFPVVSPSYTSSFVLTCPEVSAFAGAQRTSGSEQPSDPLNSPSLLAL
CAL PDZ FP-1 – CAL PDZ (human) peptide binding inhibition. Q9HD26. purified CAL PDZ, TMR-peptide fluorescence polarization, 1 h. inhibition, % at 24.9 µM. hit rate 0.92% among 300,000;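 active = mean inhibition of at least 30% with at least half of replicates also reaching 30%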;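 note: 0% = DMSO neutral control and 100% = excess unlabeled competitor peptide PRC23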
Dyrk1A ADPGlo – blocks rat Dyrk1A kinase activity | inhibition, % at 12.5 µM | ADP-Glo luminescence, NFATc1 peptide | Q63470 | AID 504441 | hit rate 0.43% among 310,000; in the data active = inhibition above about 50%;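 note: plate controls were vehicle with enzyme for no effect and no enzyme for full effect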
CAL PDZ FP-2 – inhibitors of human CAL PDZ peptide binding | Q9HD26 | purified CAL PDZ, TMR-peptide fluorescence polarization, 1 h | inhibition, % at 20 µM | hit rate 0.02% among 330,000 | AID 504414;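 active = highest replicate inhibition of at least 40%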;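 note: plate controls were DMSO neutral control wells for no effect and unlabeled competitor peptide control wells for full effect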
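Material: tagged CAL PDZ domain; buffer or medium: 25 mM sodium phosphate pH 7.4, 150 mM NaCl, TCEP, IgG, Thesit; compound dosing: single point, 20 µM; schedule: 1 h incubation at room temperature before polarization reading; measured by: FP readout, S and P plane fluorescence; read-out basis: percent inhibition from loss of millipolarization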
CDK5 p35 inh – blocks human CDK5/p35 kinase activity; Q00535+Q15078; Recombinant CDK5/p35, ADP-Glo luminescence, 60 min; inhibition, % at 10 µM; hit rate 0.01% among 330,000; AID 488839;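 active = highest replicate inhibition of at least 50% and at least 75% of replicates reaching 50%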;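 note: plate controls were DMSO neutral control for no effect and GW8510 at 10 µM for full effect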
Rtt109 HAT inh – C. albicans Rtt109 histone acetyltransferase inhibition; inhibition, % at 34.9 µM; hit rate 0.16% among 330,000; AID 540336; Q5AAJ8; purified Rtt109/Vps75, ThioGlo CoA-SH fluorescence, 4 h;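 active = inhibition of at least 50% in every replicate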
* marks the source's active call; other numbers are inactive results; ? = inconclusive; . = not tested or not shown. Hits are enriched below; roughly 2.2% of the tested compounds scored in any of these assays.

SMILES	dFosB activator	CAL PDZ FP-1	Dyrk1A ADPGlo	CAL PDZ FP-2	CDK5 p35 inh	Rtt109 HAT inh
Cn1nnnc1SCc1nc2ccccc2s1	1	.	1	0	-1	7
C/C(=N\NC(=O)c1cccc(O)c1)c1ccc(NC(=O)Cc2ccccc2)cc1	-1	-2	4	-2	-2	-4
CN(C)CCCn1c(=S)[nH]c2sc3c(c2c1=O)CCCC3	1	49*	8	-1	1	1
O=[N+]([O-])c1ccc(C2=NN(CCO)C(=Nc3ccc(OC(F)(F)F)cc3)SC2)cc1	-16	31*	9	0	0	6
CN1CCN(CC(=O)NN2CC(=O)N(c3ccc(F)cc3)CC2=O)CC1	2	52*	2	0	2	2
COc1ccccc1N1CCN(C(=O)c2sc3nc(-c4ccc(F)cc4)cn3c2C)CC1	-10	-1	1	1	-1	9
CCOc1cc(/C=N/n2c(C)nc3sc(C)c(C)c3c2=O)ccc1O	3	72*	3	0	0	-6
Nc1c(C(=O)c2ccccc2)oc2ccc(Br)cc12	-1	3	15	0	1	3
CC(NC(=O)CSc1ncccc1C(=O)O)C1CC2CCC1C2 (stereo not given)	1	-2	0	0	-1	-3
CCCCC1=C([O-])C2N=CC=CC2=[N+](c2ccccn2)C1=O (stereo not given)	1	-2	3	0	0	-3
N#CCc1ccc(OC(=O)Nc2ccccc2)cc1	7	114*	-3	.	0	-14
CCCCC(=O)Nc1ccc(NC(=S)NC(=O)c2cccs2)cc1OC	-13	-2	-5	-1	1	-10
CCC(C)(C)C1CCC(=NNC(=O)c2ccoc2C)CC1 (stereo not given)	-5	-1	-10	-2	0	4
FC(F)(F)c1ccccc1NC(=S)N1CCCC1	0	50*	.	-1	-1	-10
COc1ccc(CNC(=O)Cn2cc([N+](=O)[O-])cn2)cc1	2	.	-7	-1	-1	5
CC(=O)c1cccc(NC(=O)CCn2c(=O)oc3ccccc32)c1	5	-1	3	-2	0	-9
Cc1ccc(C2CC(c3cccs3)=NN2C(=O)CSc2nc(=O)n3cc(C)ccc3n2)cc1 (stereo not given)	-4	-5	8	-6	3	-5
COc1ccc(C(=O)Nc2cccc3nc(C)ccc23)c(OC)c1	-36	5	43	-3	1	-5
CC(C)Oc1ccc(C2CC(=O)N(C)C2=O)cc1 (stereo not given)	-5	6	-4	-1	0	0
CC1=CC2=C(OC1N(C)C)c1cccc3cccc(c13)C2=O (stereo not given)	-13	39*	38	.	-3	6
CC1CC(C)CN(C(=O)CCn2c(=O)oc3ccccc32)C1 (stereo not given)	-3	45*	0	14	0	-6
COc1ccccc1Oc1coc2cc(OC(=O)N3CCOCC3)ccc2c1=O	-6	-2	5	102*	-1	4
Nc1ccc(Oc2cccc(Oc3ccc(N)cc3)c2)cc1	-8	39*	-4	-4	1	1
CCC1CCCCN1S(=O)(=O)c1ccc(C(=O)N(CCCN(C)C)c2nc3cc4c(cc3s2)OCO4)cc1 (stereo not given)	24*	0	3	-2	0	?
O=C(COC(=O)CCC(=O)c1ccc(F)cc1)NCc1ccccc1Cl	-4	-5	.	0	-1	-1
CCCCc1c(O)nc(SCC(=O)N2CCCCC2)n(-c2ccccc2C)c1=O	3	54*	-1	-1	0	-13
COc1cc(OC)cc(C(=O)N[C@H](C(=O)Nc2ccccc2N2CCOCC2)C(C)C)c1	-5	39*	1	0	-1	-2
CCN(CC(=O)NCc1cccs1)C(=O)c1ccc(S(=O)(=O)N(CC)c2ccccc2)cc1	-10	3	6	-1	-1	5
